Legend:
in vivo [1] = settings: Sprague-Dawley, rat, po, 10 mg/kg
[2] = Oral bioavailability in BCRP knockout Sprague-Dawley rat at 10 mg/kg by LC-MS/MS analysis; type: ADME, organism-based; settings: in vivo
In short: (§1)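 Male Sprague-Dawley rats (knockout or wild type matched for age and weight), femoral artery and vein cannulated, at least 2 days recovery. Crossover design: IV bolus 1 mg/kg on day 0 (saline with 0.2 M equivalents HCl), oral gavage 10 mg/kg on day 3 (water with 0.2 M equivalents HCl). Arterial plasma sampled to 24 h (Mdr1a oral arm to 4 h). Analysed by LC-MS/MS and noncompartmental analysis.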

[3] = Tmax in wild-type Sprague-Dawley rat at 10 mg/kg, po by LC-MS/MS analysis; type: ADME, organism-based; set-up: dose 10 mg/kg, route oral; settings: in vivo
In short: as §1

[4] = Half life in wild-type Sprague-Dawley rat at 1 mg/kg, iv by LC-MS/MS analysis; type: ADME, organism-based; set-up: dose 1 mg/kg, route intravenous; settings: in vivo
In short: as §1

[5] = Half life in MDR1A knockout Sprague-Dawley rat at 1 mg/kg, iv by LC-MS/MS analysis; type: ADME, organism-based; set-up: dose 1 mg/kg, route intravenous; settings: in vivo
In short: as §1

Rattus norvegicus [6] = experiment: Toxicity in MDR1A knockout Sprague-Dawley rat assessed as stupor at 10 mg/kg, po after 4 hrs; type: organism-based; set-up: dose 10 mg/kg, route oral; settings: in vivo
In short: (§2)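 Independent veterinary staff recorded clinical central signs. After oral dosing, animals were observed 1–2 h post-dose and again at 4 h, when sampling stopped and the animals were discontinued.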

[7] = Cmax in MRP2 knockout Sprague-Dawley rat at 10 mg/kg, po by LC-MS/MS analysis; type: ADME, organism-based; set-up: dose 10 mg/kg, route oral; settings: in vivo
In short: as §1

[8] = Volume of distribution at steady state in BCRP knockout Sprague-Dawley rat at 1 mg/kg, iv by LC-MS/MS analysis; type: ADME, organism-based; set-up: dose 1 mg/kg, route intravenous; settings: in vivo, read-out: Vdss
In short: as §1

Rattus norvegicus [9] = experiment: Toxicity in MDR1A knockout Sprague-Dawley rat assessed as mortality at 10 mg/kg, po after 4 hrs; type: organism-based; set-up: dose 10 mg/kg, route oral; settings: in vivo
In short: as §2

[10] = Half life in MRP2 knockout Sprague-Dawley rat at 1 mg/kg, iv by LC-MS/MS analysis; type: ADME, organism-based; set-up: dose 1 mg/kg, route intravenous; settings: in vivo
In short: as §1, with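 “HCl).” for “HCl). Arterial plasma sampled to 24 h (Mdr1a oral arm to 4 h).”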

[11] = Tmax in MRP2 knockout Sprague-Dawley rat at 10 mg/kg, po by LC-MS/MS analysis; type: ADME, organism-based; set-up: dose 10 mg/kg, route oral; settings: in vivo
In short: as §1

[12] = Cmax in MDR1A knockout Sprague-Dawley rat at 10 mg/kg, po by LC-MS/MS analysis; type: ADME, organism-based; set-up: dose 10 mg/kg, route oral; settings: in vivo
In short: as §1

Rattus norvegicus [13] = experiment: Toxicity in MDR1A knockout Sprague-Dawley rat assessed as eye protrusion at 10 mg/kg, po after 1 to 2 hrs; type: organism-based; set-up: dose 10 mg/kg, route oral; settings: in vivo
In short: as §2

in vivo [14] = settings: Sprague-Dawley, rat, po, 10 mg/kg; remark: listed apart in the source
in vivo [15] = settings: Sprague-Dawley, rat, plasma, po, 10 mg/kg
[16] = Tmax in MDR1A knockout Sprague-Dawley rat at 10 mg/kg, po by LC-MS/MS analysis; type: ADME, organism-based; set-up: dose 10 mg/kg, route oral; settings: in vivo
In short: as §1

Rattus norvegicus [17] = experiment: Toxicity in MDR1A knockout Sprague-Dawley rat assessed as lethargic behavior at 1 mg/kg, iv; type: organism-based; set-up: dose 1 mg/kg, route intravenous; settings: in vivo
Rattus norvegicus [18] = experiment: Toxicity in MDR1A knockout Sprague-Dawley rat assessed as shallow breathing at 10 mg/kg, po after 1 to 2 hrs; type: organism-based; set-up: dose 10 mg/kg, route oral; settings: in vivo
In short: as §2

[19] = Oral bioavailability in MDR1A knockout Sprague-Dawley rat at 10 mg/kg by LC-MS/MS analysis; type: ADME, organism-based; settings: in vivo
In short: as §1

[20] = Volume of distribution at steady state in wild-type Sprague-Dawley rat at 1 mg/kg, iv by LC-MS/MS analysis; type: ADME, organism-based; set-up: dose 1 mg/kg, route intravenous; settings: in vivo, read-out: Vdss
In short: as §1

in vivo [21] = settings: Sprague-Dawley, rat, plasma, po, 10 mg/kg; remark: listed apart in the source
[22] = AUC (infinity) in wild-type Sprague-Dawley rat at 1 mg/kg, iv by LC-MS/MS analysis; type: ADME, organism-based; set-up: time infinity, dose 1 mg/kg, route intravenous; settings: plasma
[23] = Oral bioavailability in wild-type Sprague-Dawley rat at 10 mg/kg by LC-MS/MS analysis; type: ADME, organism-based; settings: in vivo
In short: as §1

[24] = Cmax in BCRP knockout Sprague-Dawley rat at 10 mg/kg, po by LC-MS/MS analysis; type: ADME, organism-based; set-up: dose 10 mg/kg, route oral; settings: in vivo
In short: as §1

Rattus norvegicus [25] = experiment: Toxicity in MDR1A knockout Sprague-Dawley rat assessed as lacrimation at 10 mg/kg, po after 1 to 2 hrs; type: organism-based; set-up: dose 10 mg/kg, route oral; settings: in vivo
In short: as §2

[26] = AUC (infinity) in MRP2 knockout Sprague-Dawley rat at 1 mg/kg, iv by LC-MS/MS analysis; type: ADME, organism-based, Plasma; set-up: time infinity, dose 1 mg/kg, route intravenous; settings: Sprague-Dawley, plasma
[27] = Oral bioavailability in MRP2 knockout Sprague-Dawley rat at 10 mg/kg by LC-MS/MS analysis; type: ADME, organism-based; settings: in vivo
In short: as §1

[28] = Half life in wild-type Sprague-Dawley rat at 10 mg/kg, po by LC-MS/MS analysis; type: ADME, organism-based; set-up: dose 10 mg/kg, route oral; settings: in vivo
In short: as §1

[29] = Half life in BCRP knockout Sprague-Dawley rat at 10 mg/kg, po by LC-MS/MS analysis; type: ADME, organism-based; set-up: dose 10 mg/kg, route oral; settings: in vivo
In short: as §1

[30] = Volume of distribution at steady state in MRP2 knockout Sprague-Dawley rat at 1 mg/kg, iv by LC-MS/MS analysis; type: ADME, organism-based; set-up: dose 1 mg/kg, route intravenous; settings: in vivo, read-out: Vdss
In short: as §1

[31] = AUC (infinity) in BCRP knockout Sprague-Dawley rat at 1 mg/kg, iv by LC-MS/MS analysis; type: ADME, organism-based; set-up: time infinity, dose 1 mg/kg, route intravenous; settings: plasma
[32] = Half life in BCRP knockout Sprague-Dawley rat at 1 mg/kg, iv by LC-MS/MS analysis; type: ADME, organism-based; set-up: dose 1 mg/kg, route intravenous; settings: in vivo
In short: as §1

[33] = Half life in MRP2 knockout Sprague-Dawley rat at 10 mg/kg, po by LC-MS/MS analysis; type: ADME, organism-based; set-up: dose 10 mg/kg, route oral; settings: in vivo
In short: as §1

[34] = Volume of distribution at steady state in MDR1A knockout Sprague-Dawley rat at 1 mg/kg, iv by LC-MS/MS analysis; type: ADME, organism-based; set-up: dose 1 mg/kg, route intravenous; settings: in vivo, read-out: Vdss
In short: as §1

[35] = AUC (infinity) in MDR1A knockout Sprague-Dawley rat at 1 mg/kg, iv by LC-MS/MS analysis; type: ADME, organism-based; set-up: time infinity, dose 1 mg/kg, route intravenous; settings: plasma
[36] = Tmax in BCRP knockout Sprague-Dawley rat at 10 mg/kg, po by LC-MS/MS analysis; type: ADME, organism-based; set-up: dose 10 mg/kg, route oral; settings: in vivo
In short: as §1

[37] = Cmax in wild-type Sprague-Dawley rat at 10 mg/kg, po by LC-MS/MS analysis; type: ADME, organism-based; set-up: dose 10 mg/kg, route oral; settings: in vivo
In short: as §1

in vivo [38] = settings: Sprague-Dawley, rat, plasma, po, 10 mg/kg; remark: listed apart in the source
Rattus norvegicus [39] = experiment: Toxicity in MDR1A knockout Sprague-Dawley rat assessed as hypoactive behavior at 10 mg/kg, po after 1 to 2 hrs; type: organism-based; set-up: dose 10 mg/kg, route oral; settings: in vivo
In short: as §2

In the case of `CN(C)C(=O)C(CCN1CCC(O)(c2ccc(Cl)cc2)CC1)(c1ccccc1)c1ccccc1` [LOPERAMIDE], the AUC(0-t) at 4 h (in vivo [1]) was 184 ng·h/mL, the bioavailability [2] was 40% and the Tmax [3] was 0.3 h. The half-life [4] was 1 h, the half-life [5] was 1.5 h and the Activity (Rattus norvegicus [6]) was “Toxic”. The Cmax [7] was 60 ng/mL, the Vd [8] was 11.5 L/kg and the Activity (Rattus norvegicus [9]) was “Toxic”. It also gave a half-life [10] of 1.1 h, a Tmax [11] of 0.4 h and a Cmax [12] of 226 ng/mL. For the same compound, the Activity (Rattus norvegicus [13]) was “Toxic”, the AUC(0-t) at 4 h (in vivo [14]) was 651 ng·h/mL and the AUC(0-inf) (in vivo [15]) was 1020 ng·h/mL. The Tmax [16] was 0.8 h, the Activity (Rattus norvegicus [17]) was “Toxic” and the Activity (Rattus norvegicus [18]) was “Toxic”. For the same compound, the bioavailability [19] was 34%, the Vd [20] was 9 L/kg and the AUC(0-inf) (in vivo [21]) was 980 ng·h/mL. It also gave an AUC(0-inf) [22] of 131 ng·h/mL, a bioavailability [23] of 16% and a Cmax [24] of 69 ng/mL. The Activity (Rattus norvegicus [25]) was “Toxic”, the AUC(0-inf) [26] was 122 ng·h/mL and the bioavailability [27] was 60%. For the same compound, the half-life [28] was 13 h, the half-life [29] was 15 h and the Vd [30] was 21.2 L/kg. For the same compound, the AUC(0-inf) [31] was 161 ng·h/mL, the half-life [32] was 1.5 h and the half-life [33] was 13 h. For the same compound, the Vd [34] was 7.9 L/kg, the AUC(0-inf) [35] was 243 ng·h/mL and the Tmax [36] was 0.7 h. The Cmax [37] was 90 ng/mL, the AUC(0-inf) (in vivo [38]) was 806 ng·h/mL and the Activity (Rattus norvegicus [39]) was “Toxic”.

Source: ChEMBL document CHEMBL3526049 (Drug Metab Dispos, 2012)
